Data as given in ChEMBL document CHEMBL1955737, “Diarylpyrimidine-dihydrobenzyloxopyrimidine hybrids: new, wide-spectrum anti-HIV-1 agents active at (sub)-nanomolar level” (J Med Chem, 2011).
pEC50: −log10 of the molar value.

How the values were obtained:
[1] = Selectivity index, ratio of CC50 for human MT4 cells to EC50 for HIV 1 NL4-3; format: toxicity, cell-based; details: read-out: Ratio CC50/EC50
Outline: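 CC50 from mock-infected MT-4 cells and EC50 against HIV-1 NL4-3 in infected MT-4 cells, both by day-5 MTT viability read-out; index computed as CC50/EC50(NL4-3); means of at least two experiments.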

[2] = test system: Human immunodeficiency virus 1; experiment: Ratio of ID50 for HIV 1 reverse transcriptase Y188L mutant to ID50 for wild type HIV 1 NL4-3 reverse transcriptase
Outline: (§1)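 Recombinant HIV-1 RT (wild type or K103N, L100I, Y181I or Y188L), purified to >95%, at 2-4 nM. RNA-dependent DNA polymerase assay with 0.5 μg poly(rA)/oligo(dT) 10:1 (0.3 μM 3'-OH ends) and 10 μM [3H]dTTP in 8% final DMSO. Initial velocities were taken from aliquots sampled every 2 min. […] The ratio is mutant ID50 over wild-type ID50. Means of at least three experiments.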

[3] = test system: Human immunodeficiency virus 1; experiment: Ratio of ID50 for HIV 1 reverse transcriptase Y181I mutant to ID50 for wild type HIV 1 NL4-3 reverse transcriptase; outline: as §1
[4] = test system: Human immunodeficiency virus 1; experiment: Ratio of ID50 for HIV 1 reverse transcriptase L100I mutant to ID50 for wild type HIV 1 NL4-3 reverse transcriptase; outline: as §1
[5] = test system: Human immunodeficiency virus 1; experiment: Ratio of ID50 for HIV 1 reverse transcriptase K103N mutant to ID50 for wild type HIV 1 NL4-3 reverse transcriptase; outline: as §1
[6] = test system: Human immunodeficiency virus 1; experiment: Antiviral activity against wild type HIV 1 NL4-3 infected in human MT4 cells assessed as inhibition of virus-induced cytopathic effect after 5 days by MTT assay; format: functional, organism-based; details: Human immunodeficiency virus 1, NL4-3, MT4, 120 h
[7] = Cytotoxicity against human MT4 cells assessed as cell viability by MTT assay; format: cell-based
[8] = test system: Human immunodeficiency virus 1; experiment: Antiviral activity against HIV 1 harboring reverse transcriptase K103N mutant infected in human MT4 cells assessed as inhibition of virus-induced cytopathic effect after 5 days by MTT assay; format: functional, organism-based; details: Human immunodeficiency virus 1, MT4, 120 h
[9] = test system: Human immunodeficiency virus 1; experiment: Antiviral activity against HIV 1 harboring reverse transcriptase Y181C mutant infected in human MT4 cells assessed as inhibition of virus-induced cytopathic effect after 5 days by MTT assay; format: functional, organism-based; details: Human immunodeficiency virus 1, MT4, 120 h
Outline: (§2)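 MT-4 cells (NIH AIDS Reagent Program) infected with the mutant HIV-1 strain in the presence of a range of drug concentrations. Mutant strains were from the MRC Centralised Facility for AIDS Reagents; IRLL98 carries K101Q, Y181C and G190A. Viable cells were counted by MTT colorimetry at day 5 post-infection. […] Values are means of at least two experiments.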

[10] = test system: Human immunodeficiency virus 1; experiment: Antiviral activity against HIV 1 harboring reverse transcriptase Y188L mutant infected in human MT4 cells assessed as inhibition of virus-induced cytopathic effect after 5 days by MTT assay; format: functional, organism-based; details: Human immunodeficiency virus 1, MT4, 120 h
[11] = test system: Human immunodeficiency virus 1; experiment: Resistance ratio of EC50 for HIV 1 harboring reverse transcriptase K103N mutant infected in human MT4 cells to EC50 for wild type HIV 1 NL4-3 infected in human MT4 cells; format: functional
Outline: (§3)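 Fold change is the EC50 against the mutant strain (K103N, Y181C, Y188L or IRLL98) divided by the EC50 against wild-type NL4-3. Both EC50s come from MT-4 cells infected in the presence of a range of drug concentrations, with MTT viability read at day 5. Values are means of at least two experiments.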

[12] = test system: Human immunodeficiency virus 1; experiment: Resistance ratio of EC50 for HIV 1 harboring reverse transcriptase Y181C mutant infected in human MT4 cells to EC50 for wild type HIV 1 NL4-3 infected in human MT4 cells; format: functional; outline: as §3
[13] = test system: Human immunodeficiency virus 1; experiment: Resistance ratio of EC50 for HIV 1 harboring reverse transcriptase Y188L mutant infected in human MT4 cells to EC50 for wild type HIV 1 NL4-3 infected in human MT4 cells; format: functional; outline: as §3
[14] = test system: Human immunodeficiency virus type 1 reverse transcriptase (Human immunodeficiency virus 1), Q72547 [L100I]
[15] = test system: Human immunodeficiency virus type 1 reverse transcriptase (Human immunodeficiency virus 1), Q72547 [K103N]
[16] = test system: Human immunodeficiency virus type 1 reverse transcriptase (Human immunodeficiency virus 1), Q72547 [Y181I]
[17] = molecular target: Human immunodeficiency virus type 1 reverse transcriptase (Human immunodeficiency virus 1) (UniProt Q72547)
[18] = test system: Human immunodeficiency virus 1; experiment: Antiviral activity against multidrug-resistant HIV 1 IRLL98 harboring reverse transcriptase K101Q/Y181C/G190a mutant infected in human MT4 cells assessed as virus-induced cytopathic effect after 5 days by MTT assay; format: functional, organism-based; details: Human immunodeficiency virus 1, IRLL98, MT4, 120 h; outline: as §2
[19] = test system: Human immunodeficiency virus 1; experiment: Ratio of efavirenz EC50 to compound EC50 for wild type HIV 1 NL4-3 infected in human MT4 cells; format: functional
[20] = Ratio of TMC120 CC50 to compound CC50 for human MT4 cells; format: ADME, cell-based
MT4 = experiment: Ratio of MC1220 CC50 to compound CC50 for human MT4 cells; format: ADME, cell-based

| SMILES | selectivity ratio [1] | Ratio [2] | Ratio [3] | Ratio [4] | Ratio [5] | pEC50 [6] | CC50 [7] | pEC50 [8] | pEC50 [9] | pEC50 [10] | Ratio EC50 [11] | Ratio EC50 [12] | Ratio EC50 [13] | ID50 [14] | ID50 [15] | ID50 [16] | ID50 [17] | other results |
| --- | --- | --- | --- | --- | --- | --- | --- | --- | --- | --- | --- | --- | --- | --- | --- | --- | --- | --- |
| CC(c1ccnc(Nc2ccc(C#N)cc2)n1)c1c(F)cccc1F (stereo not given) | 75000 | 85 | 656 | 74 | 28 | 9.30 | 37500 nM | 7.56 | 7.35 | 7.00 | 55 | 89 | 200 | 664 nM | 248 nM | 5910 nM | 9 nM |  |
| Cc1c(C(C)c2c(F)cccc2F)nc(Nc2ccc(C#N)cc2)[nH]c1=O (stereo not given) | 367 | 172 | 3500 | 2500 | 312 | 8.54 | 1060 nM | 7.21 | 7.34 | 6.64 | 21 | 16 | 79 | 1000 nM | 125 nM | 1400 nM | 0.4 nM |  |
| Cc1c(C(C)c2c(F)cccc2F)nc(N(C)C)[nH]c1=O (stereo not given) |  | 5 | 40 | 10 | 5 |  | > 17000 nM |  |  |  |  |  |  | 1000 nM | 500 nM | 4000 nM | 100 nM | pEC50 [18]: 6.69 |
| N#Cc1ccc(Nc2nc(Cc3c(F)cccc3F)cc(=O)[nH]2)cc1 | > 7.3 | 1550 | 70000 | 2000 | 3250 | 6.46 | > 2500 nM | 6.54 | 6.46 | < 5.60 | 0.8 | 1 |  | 1600 nM | 2600 nM | 56000 nM | 0.8 nM |  |
| Cc1c(Cl)nc(Nc2ccc(C#N)cc2)nc1Cc1c(F)cccc1F | > 125 | 371 |  |  | 26 | 7.67 | > 2700 nM | 6.13 | 5.60 | < 5.57 | 23 | 80 |  |  | 445 nM | > 40000 nM | 17 nM |  |
| Cc1c(Cc2c(F)cccc2F)nc(Nc2ccc(C#N)cc2)[nH]c1=O | > 11.6 |  |  |  | 107 | 6.61 | > 2840 nM | 5.86 | < 5.55 | < 5.55 | 6 |  |  |  | 21400 nM | > 80000 nM | 200 nM |  |
| CC(c1cc(N)nc(Nc2ccc(C#N)cc2)n1)c1c(F)cccc1F (stereo not given) | 154000 | 147 | 1010 | 69 | 10 | 9.52 | 46100 nM | 8.09 | 7.35 | 7.18 | 27 | 149 | 222 | 765 nM | 109 nM | 11100 nM | 11 nM | Ratio EC50 [19]: >10; selectivity ratio [20]: > 10; Ratio (MT4): 2.5 |
| N#Cc1ccc(Nc2nc(N)cc(Cc3c(F)cccc3F)n2)cc1 | 149000 | 280 | 1570 | 137 | 15 | 9.52 | 44600 nM | 7.85 | 7.15 | 6.97 | 47 | 238 | 361 | 1510 nM | 169 nM | 17300 nM | 11 nM | Ratio EC50 [19]: >10; selectivity ratio [20]: > 10; Ratio (MT4): 2.5 |
| CC(c1cc(Cl)nc(Nc2ccc(C#N)cc2)n1)c1c(F)cccc1F (stereo not given) | > 1800 | 237 | 2380 |  | 24 | 8.82 | > 2700 nM | 7.29 | 6.81 | 6.08 | 34 | 102 | 557 |  | 286 nM | 28600 nM | 12 nM |  |
| CC(c1cc(=O)[nH]c(Nc2ccc(C#N)cc2)n1)c1c(F)cccc1F (stereo not given) | > 312 | 149 | 438 |  | 12 | 8.04 | > 2840 nM | 7.25 | 7.06 | 6.19 | 6 | 10 | 72 |  | 347 nM | 12300 nM | 28 nM |  |
| N#Cc1ccc(Nc2nc(Cl)cc(Cc3c(F)cccc3F)n2)cc1 | > 209 |  |  |  | 74 | 7.87 | > 2800 nM | 6.77 | 6.25 | 5.85 | 13 | 42 | 105 |  | 4360 nM | > 80000 nM | 59 nM |  |
| Cc1cnc(Nc2ccc(C#N)cc2)nc1Cc1c(F)cccc1F | > 22500 |  |  | 329 | 29 | 8.48 | > 74300 nM | 7.05 | 6.45 | 5.99 | 27 | 108 | 308 | 2960 nM | 262 nM | > 80000 nM | 9 nM |  |
| Cc1cc(C)c(Nc2ccnc(Nc3ccc(C#N)cc3)n2)c(C)c1 [DAPIVIRINE] |  |  |  |  |  | 10.52 | 3040 nM | 8.92 | 8.92 |  |  |  |  |  | 100 nM | > 1000 nM | 7 nM | pEC50 [18]: 9.52 |
| Cc1cnc(Nc2ccc(C#N)cc2)nc1C(C)c1c(F)cccc1F (stereo not given) | 119000 | 43 | 725 | 19 | 22 | 9.22 | 71400 nM | 7.28 | 7.37 | 7.50 | 86 | 71 | 52 | 128 nM | 154 nM | 5000 nM | 6.9 nM |  |
| N#Cc1ccc(Nc2nccc(Cc3c(F)cccc3F)n2)cc1 | > 155000 | 306 | 1250 | 112 | 83 | 9.30 | > 77600 nM | 7.17 | 7.22 | 6.65 | 136 | 120 | 450 | 671 nM | 500 nM | 7470 nM | 6 nM |  |
| O=C1Nc2ccc(Cl)cc2[C@@](C#CC2CC2)(C(F)(F)F)O1 [EFAVIRENZ] |  |  |  |  |  | 8.50 | 3170 nM | 6.46 | 8.00 |  |  |  |  |  |  |  |  | pEC50 [18]: 6.20 |
| Cc1ccnc2c1NC(=O)c1cccnc1N2C1CC1 [NEVIRAPINE] |  |  |  |  |  |  | 7510 nM | 5.21 | < 5.12 | < 5.12 |  |  |  |  |  | 35000 nM |  | pEC50 [18]: < 4.72 |
